Test results published in ChEMBL document CHEMBL3351694, “Synthesis and SAR studies of benzyl ether derivatives as potent orally active S1P₁ agonists” (Bioorg Med Chem, 2014).

Legend:
Homo sapiens = species: Homo sapiens; experiment: Selectivity index, ratio of EC50 for human S1P3 receptor to EC50 for human S1P1 receptor
[1] = target: Sphingosine 1-phosphate receptor 3 (Homo sapiens, UniProt Q99500); experiment: Agonist activity at human S1P3 receptor expressed in CHOK1 cell membranes by [35S]GTPgammaS binding assay; assay type: functional, CHO-K1
Sphingosine 1-phosphate receptor 3, sequence (Q99500 whole entry): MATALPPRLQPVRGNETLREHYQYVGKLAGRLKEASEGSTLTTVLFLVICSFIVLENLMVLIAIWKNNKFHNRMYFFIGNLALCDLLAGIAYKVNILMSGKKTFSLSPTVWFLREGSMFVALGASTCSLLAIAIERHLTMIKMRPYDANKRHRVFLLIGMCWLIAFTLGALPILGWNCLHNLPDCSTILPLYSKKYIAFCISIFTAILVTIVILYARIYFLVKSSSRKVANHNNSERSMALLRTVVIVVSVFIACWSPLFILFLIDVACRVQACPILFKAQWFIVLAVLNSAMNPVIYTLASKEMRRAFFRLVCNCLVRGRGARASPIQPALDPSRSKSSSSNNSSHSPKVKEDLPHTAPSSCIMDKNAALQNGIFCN
Method in brief: (§1)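 Membranes of CHO-K1 cells transfected with human S1P1 or S1P3. Phosphorylated compounds tested. Buffer: 50 mM HEPES pH 7.5, 100 mM NaCl, 5 mM MgCl2, 0.05 mg/mL saponin, with GDP and DTT. Started with [35S]GTPγS plus membrane, 60 min at room temperature, then filter harvest and scintillation counting. Binding expressed as % of 20 µM Sph-1-P response, blank-corrected, n = 2.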

[2] = target: Sphingosine 1-phosphate receptor 1 (Homo sapiens, UniProt P21453); experiment: Agonist activity at human S1P1 receptor expressed in CHOK1 cell membranes by [35S]GTPgammaS binding assay; assay type: functional, CHO-K1; method in brief: as §1
Sphingosine 1-phosphate receptor 1, sequence (P21453 whole entry): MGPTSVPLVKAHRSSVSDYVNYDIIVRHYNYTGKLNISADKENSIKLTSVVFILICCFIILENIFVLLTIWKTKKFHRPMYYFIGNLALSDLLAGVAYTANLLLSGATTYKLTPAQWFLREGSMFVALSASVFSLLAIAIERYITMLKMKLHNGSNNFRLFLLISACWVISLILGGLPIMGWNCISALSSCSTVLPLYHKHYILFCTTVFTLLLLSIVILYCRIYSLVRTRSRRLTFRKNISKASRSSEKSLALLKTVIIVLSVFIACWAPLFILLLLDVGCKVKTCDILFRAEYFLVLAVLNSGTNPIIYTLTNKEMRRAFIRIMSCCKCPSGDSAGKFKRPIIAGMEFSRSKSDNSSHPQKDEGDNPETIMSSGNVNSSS

[3] = Cmax in rat at 1 mg/kg, po; assay type: ADME, organism-based; parameters: dose 1 mg/kg, route oral; conditions: in vivo
Method in brief: (§2)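 Single oral dose of 1.0 mg/kg parent compound in rats, n = 2 or 3. Plasma levels measured for parent and its phosphate. Cmax, AUC0-48 and T1/2 derived from plasma concentration. Half-life of phosphate taken from plasma phosphate level after dosing at 1.0 mg/kg p.o., n = 2.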

[4] = Half life in rat at 1 mg/kg, po; assay type: ADME, organism-based; parameters: dose 1 mg/kg, route oral; conditions: in vivo; method in brief: as §2
[5] = AUC (0 to 48 hrs) in rat at 1 mg/kg, po; assay type: ADME, organism-based; parameters: time < 48 hr, dose 1 mg/kg, route oral; conditions: plasma; method in brief: as §2
[6] = Metabolic stability in rat hepatic microsomes assessed as parent compound remaining after 30 mins at 37 degC; assay type: ADME, microsome; conditions: liver microsomes
Method in brief: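 Compound incubated with rat hepatic microsomes for 30 min at 37 °C; percentage of compound remaining reported.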

Rattus norvegicus [7] = experiment: Induction of lymphopenia in Lewis rat assessed as reduction in lymphocyte numbers at 0.1 mg/kg, po after 4 hrs by automatic hemacytometry relative to untreated control; assay type: functional; parameters: scale not given: the % may be the effect or the level left
Method in brief: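 Male Lewis rats, 5 weeks old, 5 per group, given saline vehicle or 0.1 mg/kg compound orally. EDTA blood drawn before and 4 h after dosing. Lymphocytes counted by automatic hemacytometer; untreated rats also counted.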

Rattus norvegicus [8] = experiment: Immunosuppressive activity in Lewis rat injected with WKAH/Hkm rat spleen cells assessed as inhibition of host versus graft reaction by measuring popliteal lymph nodes weight dosed orally at 5 mL/kg once daily for 4 successive days starting on day of spleen cell injection; assay type: functional; conditions: po, read-out: ID50 (the source's name)
Method in brief: (§3)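 Lewis rats received 1×10^7 WKAH/Hkm splenocytes intracutaneously into both hind footpads. Syngeneic controls received Lewis splenocytes. Compound suspended in 0.5% tragacanth, given orally at 5 mL/kg once daily for 4 days from the day of cell injection; 5 rats/group. Popliteal lymph node weight gain measured relative to allogeneic control. ID50 by least squares from at least three doses.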

[9] = Half life in Lewis rat at 1 mg/kg, po; assay type: ADME, organism-based; parameters: dose 1 mg/kg, route oral; conditions: in vivo; method in brief: as §2
[10] = Drug metabolism in rat plasma assessed as compound phosphorylation at 100 ug/ml at 37 degC after 3 hrs by HPLC method; assay type: ADME, cell-free; conditions: read-out: Drug metabolism
Method in brief: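 Rat whole blood, citrate-treated, spiked with compound from 100 µg/mL DMSO stock and held 3 h at 37 °C. Methanol quench, centrifugation twice at 4 °C, reversed-phase HPLC with CH3CN/0.1% TFA gradient. Phosphorylation given as ratio of HPLC peak areas of phosphate to remaining parent.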

Rattus norvegicus [11] = experiment: Drug level in Wistar Imamichi rat at 1 to 30 mg/kg, po; assay type: ADME, organism-based; parameters: dose 1-30 mg/kg, route oral; conditions: in vivo
Rattus norvegicus [12] = experiment: Immunosuppressive activity in Lewis rat injected with WKAH/Hkm rat spleen cells assessed as inhibition of host versus graft reaction by measuring popliteal lymph nodes weight dosed orally at 1 mg/kg once daily for 4 successive days starting on day of spleen cell injection; assay type: functional; conditions: route oral; method in brief: as §3

Row | Compound | Ratio EC50 (Homo sapiens) | EC50 [1] [nM] | EC50 [2] [nM] | Cmax [3] [ng/mL] | half-life [4] [h] | AUC(0-t) at 48 h [5] [ng·h/mL] | remaining at 0.5 h [6] [%] | metabolised at 3 h, 100 ug/ml [10] [%] | further results
1 | CCCCCCCCc1ccc(CCC(N)(CO)CO)cc1 [FINGOLIMOD] | – | – | – | – | – | – | 97 | – | Activity (Rattus norvegicus [7]): 21%; ED50 (Rattus norvegicus [8]): 0.33 mg/kg; half-life [9]: 32 h
2 | Cc1ccc(CCCC(=O)c2ccc(COC[C@@](C)(N)CO)cc2)cc1.Cl | – | – | – | 13 | 5.7 | 120 | 51 | 39.5 | Activity (Rattus norvegicus [7]): 39.5%; ED50 (Rattus norvegicus [8]): 0.27 mg/kg; half-life [9]: 7.8 h
3 | CCCCCCCCc1ccc(CC[C@](N)(CO)COP(=O)(O)O)cc1 [FTY720-P] | – | – | – | – | – | – | > 100 | – | –
4 | Cc1ccc(CCCC(=O)c2ccc(COC[C@@](C)(N)CO)c(Cl)c2)cc1.Cl | – | – | – | 18 | 4.6 | 144 | 38 | 83.8 | ED50 (Rattus norvegicus [8]): 0.39 mg/kg; Drug uptake (Rattus norvegicus [11]): Dose-dependent effect
5 | Cc1ccc(CCCC(=O)c2ccc(COC[C@@](C)(N)CO)c(C)c2)cc1.Cl | – | – | – | 34 | 4.1 | 200 | 36 | 38.4 | ED50 (Rattus norvegicus [8]): 0.43 mg/kg; Drug uptake (Rattus norvegicus [11]): Dose-dependent effect
6 | Cc1ccc(CCCC(=O)c2cc(C)c(COC[C@@](C)(N)CO)cc2C)cc1 | – | – | – | – | – | – | – | 6 | inhibition in vivo at 1 mg/kg (Rattus norvegicus [12]): 11%

Now from value to compound, other results behind:

Row | Ratio EC50 (Homo sapiens) | EC50 [1] [nM] | EC50 [2] [nM] | Cmax [3] [ng/mL] | half-life [4] [h] | AUC(0-t) at 48 h [5] [ng·h/mL] | remaining at 0.5 h [6] [%] | metabolised at 3 h, 100 ug/ml [10] [%] | Compound | further results
7 | 21 | 60 | 2.8 | – | – | – | – | – | Cc1ccc(CCCC(=O)c2ccc(COC[C@@](C)(N)COP(=O)(O)O)c(F)c2)cc1 | –
8 | 60 | 180 | 3 | 104 | 4.3 | 806 | 92 | – | Cc1ccc(CCCC(=O)c2ccc(COC[C@@](C)(N)COP(=O)(O)O)c(C)c2)cc1 | –
9 | 29 | 200 | 7 | 72 | 7.8 | 799 | 92 | – | Cc1ccc(CCCC(=O)c2ccc(COC[C@@](C)(N)COP(=O)(O)O)cc2)cc1 | –
10 | > 3080 | > 20000 | 6.5 | – | – | – | – | – | Cc1ccc(CCCC(=O)c2cc(C)c(COC[C@@](C)(N)COP(=O)(O)O)cc2C)cc1 | –
11 | 5220 | 12000 | 2.3 | – | – | – | – | – | CCc1cc(C(=O)CCCc2ccc(C)cc2)ccc1COC[C@@](C)(N)COP(=O)(O)O | –
12 | – | – | – | – | – | – | – | 13.9 | CCc1cc(C(=O)CCCc2ccc(C)cc2)ccc1COC[C@@](C)(N)CO | inhibition in vivo at 1 mg/kg (Rattus norvegicus [12]): 10%
13 | > 1050 | > 20000 | 19 | – | – | – | – | – | Cc1ccc(CCCC(=O)c2ccc(COC[C@@](C)(N)COP(=O)(O)O)cc2C)cc1 | –
14 | 155 | 340 | 2.2 | – | – | – | – | – | Cc1ccc(CCCC(=O)c2cc(C)c(COC[C@@](C)(N)COP(=O)(O)O)c(C)c2)cc1 | –
15 | 55 | 220 | 4 | 97 | 4.6 | 658 | 86 | – | Cc1ccc(CCCC(=O)c2ccc(COC[C@@](C)(N)COP(=O)(O)O)c(Cl)c2)cc1 | –
